pIC50: −log10 of the molar value.
Key:
[1] = molecular target: T1, Serine/threonine-protein kinase Sgk3 (Homo sapiens) (UniProt Q96BR1); test: Residual activity of SGK3 at 10 uM by microplate scintillation counting
T1 sequence (whole entry): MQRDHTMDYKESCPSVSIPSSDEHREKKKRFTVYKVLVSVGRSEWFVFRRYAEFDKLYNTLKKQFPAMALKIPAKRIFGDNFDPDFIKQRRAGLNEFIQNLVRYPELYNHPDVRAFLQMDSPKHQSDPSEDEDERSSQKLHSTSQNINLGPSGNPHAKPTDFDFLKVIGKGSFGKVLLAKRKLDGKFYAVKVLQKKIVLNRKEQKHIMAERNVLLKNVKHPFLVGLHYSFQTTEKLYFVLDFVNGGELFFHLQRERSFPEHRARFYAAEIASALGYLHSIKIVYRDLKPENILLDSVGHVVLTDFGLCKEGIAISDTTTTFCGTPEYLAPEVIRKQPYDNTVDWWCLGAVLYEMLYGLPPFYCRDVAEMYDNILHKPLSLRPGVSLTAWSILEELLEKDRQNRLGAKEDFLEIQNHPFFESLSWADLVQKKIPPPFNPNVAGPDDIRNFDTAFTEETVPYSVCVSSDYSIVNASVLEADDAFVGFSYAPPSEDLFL

[2] = molecular target: Serine/threonine-protein kinase WNK2 (Homo sapiens) (UniProt Q9Y3S1); test: Residual activity of WNK2 at 1 uM by microplate scintillation counting
[3] = molecular target: Serine/threonine-protein kinase PAK 1 (Homo sapiens) (UniProt Q13153); test: Residual activity of PAK1 at 10 uM by microplate scintillation counting
[4] = molecular target: Ephrin type-A receptor 7 (Homo sapiens) (UniProt Q15375); test: Residual activity of EPHA7 at 1 uM by microplate scintillation counting
[5] = molecular target: Cyclin-dependent kinase 4/cyclin D1 (Homo sapiens) (UniProt P11802+P24385); test: Residual activity of CDK4/Cyclin D1 at 10 uM by microplate scintillation counting; type: protein-complex assay
[6] = molecular target: Tyrosine-protein kinase Blk (Homo sapiens) (UniProt P51451); test: Residual activity of BLK at 10 uM by microplate scintillation counting
[7] = molecular target: Non-receptor tyrosine-protein kinase TYK2 (Homo sapiens) (UniProt P29597); test: Residual activity of TYK2 at 0.1 uM by microplate scintillation counting
[8] = molecular target: Tyrosine-protein kinase BTK (Homo sapiens) (UniProt Q06187); test: Residual activity of BTK at 10 uM by microplate scintillation counting
[9] = molecular target: CDC42BPA protein (Homo sapiens) (UniProt B9EGA7); test: Residual activity of CDC42BPA at 10 uM by microplate scintillation counting
[10] = molecular target: Misshapen-like kinase 1 (Homo sapiens) (UniProt Q8N4C8); test: Residual activity of MINK1 at 1 uM by microplate scintillation counting
[11] = molecular target: Tyrosine-protein kinase HCK (Homo sapiens) (UniProt P08631); test: Residual activity of HCK at 0.1 uM by microplate scintillation counting
[12] = molecular target: Proto-oncogene tyrosine-protein kinase Src (Homo sapiens) (UniProt P12931); test: Residual activity of SRC at 10 uM by microplate scintillation counting
[13] = molecular target: CDK6/cyclin D1 (Homo sapiens) (UniProt P24385+Q00534); test: Residual activity of CDK6/Cyclin D1 at 0.1 uM by microplate scintillation counting; type: protein-complex assay
[14] = molecular target: Fibroblast growth factor receptor 2 (Homo sapiens) (UniProt P21802); test: Residual activity of FGFR2 at 0.1 uM by microplate scintillation counting
[15] = molecular target: Glycogen synthase kinase-3 beta (Homo sapiens) (UniProt P49841); test: Residual activity of GSK3-beta at 1 uM by microplate scintillation counting
[16] = molecular target: Vascular endothelial growth factor receptor 2 (Homo sapiens, UniProt P35968); test: Inhibition of VEGFR2 by microplate scintillation counting
Aurora kinase A = molecular target: T2, Aurora kinase A (Homo sapiens, UniProt O14965); test: Inhibition of Aurora-A by microplate scintillation counting
T2 sequence (O14965 whole entry): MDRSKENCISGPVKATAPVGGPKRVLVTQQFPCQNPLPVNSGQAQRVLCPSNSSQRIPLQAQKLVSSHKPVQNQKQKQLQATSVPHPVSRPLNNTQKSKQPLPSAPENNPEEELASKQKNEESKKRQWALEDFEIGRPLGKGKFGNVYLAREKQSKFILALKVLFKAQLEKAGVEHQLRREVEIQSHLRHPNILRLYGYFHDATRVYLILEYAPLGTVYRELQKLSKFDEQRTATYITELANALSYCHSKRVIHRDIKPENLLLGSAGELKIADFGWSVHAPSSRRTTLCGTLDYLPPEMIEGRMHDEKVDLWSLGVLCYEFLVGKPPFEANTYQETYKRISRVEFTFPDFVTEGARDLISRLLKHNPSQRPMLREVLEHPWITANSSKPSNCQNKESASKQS
How it was run: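 Substrates: tetra(LRRWSLG) for Aurora A/B; poly(Ala,Glu,Lys,Tyr)6:2:5:1 for PDGFRβ; poly(Glu,Tyr)4:1 for TIE2 and VEGFR2. Stopped with 2% H3PO4.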

[17] = molecular target: Casein kinase I isoform epsilon (Homo sapiens) (UniProt P49674); test: Residual activity of CK1epsilon at 1 uM by microplate scintillation counting
[18] = molecular target: T3, G protein-coupled receptor kinase 3 (Homo sapiens) (UniProt P35626); test: Residual activity of GRK3 at 10 uM by microplate scintillation counting
T3 sequence (whole entry): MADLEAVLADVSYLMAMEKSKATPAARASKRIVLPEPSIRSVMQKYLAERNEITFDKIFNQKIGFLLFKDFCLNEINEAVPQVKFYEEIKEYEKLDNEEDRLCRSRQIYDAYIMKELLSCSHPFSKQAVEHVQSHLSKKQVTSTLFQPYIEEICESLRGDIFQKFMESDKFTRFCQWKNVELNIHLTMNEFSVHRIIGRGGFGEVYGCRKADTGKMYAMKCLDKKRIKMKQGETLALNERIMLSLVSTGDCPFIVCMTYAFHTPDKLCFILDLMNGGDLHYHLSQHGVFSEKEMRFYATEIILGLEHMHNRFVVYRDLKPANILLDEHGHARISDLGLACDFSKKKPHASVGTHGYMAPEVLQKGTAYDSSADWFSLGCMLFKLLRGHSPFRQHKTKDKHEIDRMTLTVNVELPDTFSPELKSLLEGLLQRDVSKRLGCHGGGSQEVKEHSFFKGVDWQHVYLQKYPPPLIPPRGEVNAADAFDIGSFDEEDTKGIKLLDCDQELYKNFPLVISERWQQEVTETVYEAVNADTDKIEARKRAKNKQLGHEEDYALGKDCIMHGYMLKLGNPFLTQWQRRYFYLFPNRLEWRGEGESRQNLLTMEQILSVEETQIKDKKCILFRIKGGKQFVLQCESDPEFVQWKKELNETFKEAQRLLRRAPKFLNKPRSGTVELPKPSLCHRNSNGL

[19] = molecular target: Protein kinase C gamma type (Homo sapiens) (UniProt P05129); test: Residual activity of PKCgamma at 1 uM by microplate scintillation counting

Chain of Serine/threonine-protein kinase WNK2 (Homo sapiens) (Q9Y3S1 whole entry): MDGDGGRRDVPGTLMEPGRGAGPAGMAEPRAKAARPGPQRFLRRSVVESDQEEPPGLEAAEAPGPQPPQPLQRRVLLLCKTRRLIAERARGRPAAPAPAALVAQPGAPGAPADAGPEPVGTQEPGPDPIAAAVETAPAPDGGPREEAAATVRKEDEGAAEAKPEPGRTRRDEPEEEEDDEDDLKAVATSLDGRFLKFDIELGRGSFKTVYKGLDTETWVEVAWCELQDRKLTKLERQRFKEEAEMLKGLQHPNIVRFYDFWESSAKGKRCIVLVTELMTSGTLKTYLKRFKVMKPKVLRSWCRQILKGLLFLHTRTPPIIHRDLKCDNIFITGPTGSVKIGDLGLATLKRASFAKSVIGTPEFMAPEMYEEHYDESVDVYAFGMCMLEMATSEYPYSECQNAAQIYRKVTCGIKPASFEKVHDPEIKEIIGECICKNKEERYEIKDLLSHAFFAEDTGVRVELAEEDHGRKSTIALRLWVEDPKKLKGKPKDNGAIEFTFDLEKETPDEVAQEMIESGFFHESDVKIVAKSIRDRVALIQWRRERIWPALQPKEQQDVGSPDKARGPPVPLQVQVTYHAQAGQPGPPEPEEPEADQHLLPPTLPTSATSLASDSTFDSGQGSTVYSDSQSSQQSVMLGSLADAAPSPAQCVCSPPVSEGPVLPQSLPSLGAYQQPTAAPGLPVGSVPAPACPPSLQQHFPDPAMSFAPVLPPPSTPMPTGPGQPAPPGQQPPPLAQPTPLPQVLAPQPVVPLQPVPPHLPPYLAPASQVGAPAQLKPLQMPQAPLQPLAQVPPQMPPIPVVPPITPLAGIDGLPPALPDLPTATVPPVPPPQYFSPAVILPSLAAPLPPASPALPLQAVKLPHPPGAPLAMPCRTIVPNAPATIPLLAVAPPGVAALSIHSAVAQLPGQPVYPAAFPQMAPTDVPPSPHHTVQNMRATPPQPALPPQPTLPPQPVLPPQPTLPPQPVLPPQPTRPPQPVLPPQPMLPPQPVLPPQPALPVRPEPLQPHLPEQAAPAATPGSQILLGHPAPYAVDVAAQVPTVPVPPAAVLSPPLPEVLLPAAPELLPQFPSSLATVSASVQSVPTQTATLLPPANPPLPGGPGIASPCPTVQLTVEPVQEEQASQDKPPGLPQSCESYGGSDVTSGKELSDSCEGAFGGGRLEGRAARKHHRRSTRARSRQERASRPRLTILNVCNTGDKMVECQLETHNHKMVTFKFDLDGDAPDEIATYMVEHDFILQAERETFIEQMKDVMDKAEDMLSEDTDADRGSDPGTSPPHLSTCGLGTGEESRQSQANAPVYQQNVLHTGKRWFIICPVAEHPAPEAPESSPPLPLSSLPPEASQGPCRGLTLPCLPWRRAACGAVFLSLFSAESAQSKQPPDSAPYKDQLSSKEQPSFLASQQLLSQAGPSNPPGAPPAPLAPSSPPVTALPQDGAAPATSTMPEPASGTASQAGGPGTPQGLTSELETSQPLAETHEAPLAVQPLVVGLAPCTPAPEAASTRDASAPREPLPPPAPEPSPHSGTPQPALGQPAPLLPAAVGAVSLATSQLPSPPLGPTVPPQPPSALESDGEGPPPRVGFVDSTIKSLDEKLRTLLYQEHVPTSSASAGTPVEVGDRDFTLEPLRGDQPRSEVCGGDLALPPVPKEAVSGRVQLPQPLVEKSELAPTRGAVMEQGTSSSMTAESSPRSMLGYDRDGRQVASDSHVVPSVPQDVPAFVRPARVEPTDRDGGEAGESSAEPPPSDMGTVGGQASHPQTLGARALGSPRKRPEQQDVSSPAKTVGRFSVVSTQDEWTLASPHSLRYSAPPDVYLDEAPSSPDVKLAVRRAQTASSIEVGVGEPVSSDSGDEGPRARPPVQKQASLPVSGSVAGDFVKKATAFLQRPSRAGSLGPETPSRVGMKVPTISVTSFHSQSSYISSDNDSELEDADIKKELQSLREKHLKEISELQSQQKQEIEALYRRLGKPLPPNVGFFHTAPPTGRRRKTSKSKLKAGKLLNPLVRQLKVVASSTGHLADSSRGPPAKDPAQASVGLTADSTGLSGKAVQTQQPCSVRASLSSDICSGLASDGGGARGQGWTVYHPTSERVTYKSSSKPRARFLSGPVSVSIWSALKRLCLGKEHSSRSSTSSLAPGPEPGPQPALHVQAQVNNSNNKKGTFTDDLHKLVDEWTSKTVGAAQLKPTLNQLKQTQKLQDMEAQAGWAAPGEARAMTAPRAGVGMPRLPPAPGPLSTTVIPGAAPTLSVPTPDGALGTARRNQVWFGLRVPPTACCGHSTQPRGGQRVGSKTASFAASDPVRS
Chain of Non-receptor tyrosine-protein kinase TYK2 (Homo sapiens) (P29597 whole entry): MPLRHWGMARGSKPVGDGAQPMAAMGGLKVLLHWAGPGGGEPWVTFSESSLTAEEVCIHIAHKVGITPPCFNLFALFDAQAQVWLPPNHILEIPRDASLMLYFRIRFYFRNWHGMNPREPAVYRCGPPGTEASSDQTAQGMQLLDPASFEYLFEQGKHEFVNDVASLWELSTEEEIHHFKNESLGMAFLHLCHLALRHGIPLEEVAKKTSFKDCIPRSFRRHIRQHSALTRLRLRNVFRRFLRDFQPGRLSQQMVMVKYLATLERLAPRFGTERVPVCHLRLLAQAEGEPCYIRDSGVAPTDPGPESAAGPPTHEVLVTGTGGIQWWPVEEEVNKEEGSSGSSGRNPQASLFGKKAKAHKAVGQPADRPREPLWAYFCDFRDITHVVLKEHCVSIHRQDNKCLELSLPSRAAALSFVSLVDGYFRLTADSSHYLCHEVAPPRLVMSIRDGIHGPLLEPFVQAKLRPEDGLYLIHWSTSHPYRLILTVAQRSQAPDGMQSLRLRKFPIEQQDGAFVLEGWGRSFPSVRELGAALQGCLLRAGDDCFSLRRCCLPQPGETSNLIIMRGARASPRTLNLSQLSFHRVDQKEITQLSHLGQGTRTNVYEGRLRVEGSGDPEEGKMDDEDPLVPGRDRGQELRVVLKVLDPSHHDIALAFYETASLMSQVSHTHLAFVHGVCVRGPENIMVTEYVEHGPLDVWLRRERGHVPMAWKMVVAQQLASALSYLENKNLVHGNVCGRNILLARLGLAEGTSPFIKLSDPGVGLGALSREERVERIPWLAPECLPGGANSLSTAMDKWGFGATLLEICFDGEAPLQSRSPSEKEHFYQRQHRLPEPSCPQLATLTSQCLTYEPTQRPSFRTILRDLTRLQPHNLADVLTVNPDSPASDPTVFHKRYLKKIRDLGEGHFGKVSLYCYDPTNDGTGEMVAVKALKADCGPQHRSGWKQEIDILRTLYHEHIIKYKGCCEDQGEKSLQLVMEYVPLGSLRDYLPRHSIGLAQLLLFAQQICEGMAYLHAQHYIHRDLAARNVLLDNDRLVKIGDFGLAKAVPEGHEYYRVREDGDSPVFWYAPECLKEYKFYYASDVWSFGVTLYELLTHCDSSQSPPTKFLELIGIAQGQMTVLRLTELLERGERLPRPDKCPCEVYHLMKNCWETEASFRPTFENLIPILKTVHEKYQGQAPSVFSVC
Chain of Proto-oncogene tyrosine-protein kinase Src (Homo sapiens) (P12931 2-536 limits assumed): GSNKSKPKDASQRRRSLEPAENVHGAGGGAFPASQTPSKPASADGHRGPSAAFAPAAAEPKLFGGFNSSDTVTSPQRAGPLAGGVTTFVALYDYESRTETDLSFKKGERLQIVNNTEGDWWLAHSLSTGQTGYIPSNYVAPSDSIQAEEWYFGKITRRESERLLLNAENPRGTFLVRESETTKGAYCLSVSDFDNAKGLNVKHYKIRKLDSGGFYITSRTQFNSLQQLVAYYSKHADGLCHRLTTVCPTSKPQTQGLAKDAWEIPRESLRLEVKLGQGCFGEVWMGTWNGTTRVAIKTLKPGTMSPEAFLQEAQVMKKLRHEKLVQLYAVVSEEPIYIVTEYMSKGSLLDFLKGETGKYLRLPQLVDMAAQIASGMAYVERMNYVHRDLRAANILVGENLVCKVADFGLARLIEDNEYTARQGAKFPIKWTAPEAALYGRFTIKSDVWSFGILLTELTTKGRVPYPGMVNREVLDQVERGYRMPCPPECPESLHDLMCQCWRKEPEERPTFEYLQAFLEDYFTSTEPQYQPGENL
Chain of Serine/threonine-protein kinase PAK 1 (Homo sapiens) (Q13153 whole entry): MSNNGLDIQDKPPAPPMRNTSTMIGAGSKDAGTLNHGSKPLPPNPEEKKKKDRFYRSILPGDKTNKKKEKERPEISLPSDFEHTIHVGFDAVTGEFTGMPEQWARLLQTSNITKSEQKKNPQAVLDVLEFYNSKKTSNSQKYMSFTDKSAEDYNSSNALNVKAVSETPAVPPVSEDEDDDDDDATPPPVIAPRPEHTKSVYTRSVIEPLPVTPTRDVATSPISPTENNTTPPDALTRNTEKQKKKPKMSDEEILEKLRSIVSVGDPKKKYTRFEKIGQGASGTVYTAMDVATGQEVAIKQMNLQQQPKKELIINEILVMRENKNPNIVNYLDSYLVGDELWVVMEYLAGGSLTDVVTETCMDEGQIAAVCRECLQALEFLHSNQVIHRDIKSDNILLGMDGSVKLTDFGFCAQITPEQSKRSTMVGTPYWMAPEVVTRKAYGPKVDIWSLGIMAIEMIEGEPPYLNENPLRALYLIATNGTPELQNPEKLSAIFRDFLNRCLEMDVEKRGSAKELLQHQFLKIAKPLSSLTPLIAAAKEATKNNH
Chain of Glycogen synthase kinase-3 beta (Homo sapiens) (P49841 whole entry, looked up): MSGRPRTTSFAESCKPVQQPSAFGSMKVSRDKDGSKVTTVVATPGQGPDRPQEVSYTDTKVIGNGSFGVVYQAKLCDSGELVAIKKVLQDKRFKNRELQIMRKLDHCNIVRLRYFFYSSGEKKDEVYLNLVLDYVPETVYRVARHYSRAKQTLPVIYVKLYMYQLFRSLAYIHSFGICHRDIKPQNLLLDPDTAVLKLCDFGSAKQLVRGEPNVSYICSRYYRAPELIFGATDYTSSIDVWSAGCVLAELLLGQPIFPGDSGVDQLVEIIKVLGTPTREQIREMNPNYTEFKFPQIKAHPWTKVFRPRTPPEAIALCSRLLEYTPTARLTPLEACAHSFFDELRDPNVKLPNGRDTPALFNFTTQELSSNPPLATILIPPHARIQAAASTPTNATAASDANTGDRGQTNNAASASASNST

SMILES | residual activity [1] | residual activity [2] | residual activity [3] | residual activity [4] | residual activity [5] | residual activity [6] | residual activity [7] | residual activity [8] | residual activity [9] | residual activity [10] | residual activity [11] | residual activity [12] | residual activity [13] | residual activity [14] | residual activity [15] | pIC50 [16] | pIC50 (Aurora kinase A) | residual activity [17] | residual activity [18] | residual activity [19]
COc1cc2c(Oc3ccc(-c4nc5ccccc5s4)cc3)ncnc2cc1OCCCN1CCN(C)CC1 | 112% | 25% | 68% | 102% | 97% | 34% | 90% | 40% | 61% | 85% | 96% | 75% | 99% | 101% | 84% | 6.83 | 7.09 | 94% | 135% | 117%
COc1cc2c(Oc3ccc(-c4nc5ccccc5s4)cc3F)ncnc2cc1OCCCN1CCN(C)CC1 | 97% | 53% | 57% | 94% | 99% | 10% | 102% | 6% | 51% | 73% | 115% | 45% | 107% | 105% | 93% | 6.38 | 6.66 | 101% | 125% | 117%
COc1cc2c(Oc3ccc(-c4nc5ccccc5s4)cc3)ncnc2cc1OCCCN1CCCC1 | 98% | 34% | 69% | 114% | 101% | 33% | 94% | 53% | 79% | 86% | 97% | 83% | 91% | 103% | 91% | 6.46 | 6.77 | 107% | 110% | 102%
